Measured values of several laboratories.
Each line is one published result; the experiments were not run side by side.
Target: NUAK family SNF1-like kinase 1 (NUAK1, Homo sapiens, UniProt O60285)
One construct used (O60285 1-661): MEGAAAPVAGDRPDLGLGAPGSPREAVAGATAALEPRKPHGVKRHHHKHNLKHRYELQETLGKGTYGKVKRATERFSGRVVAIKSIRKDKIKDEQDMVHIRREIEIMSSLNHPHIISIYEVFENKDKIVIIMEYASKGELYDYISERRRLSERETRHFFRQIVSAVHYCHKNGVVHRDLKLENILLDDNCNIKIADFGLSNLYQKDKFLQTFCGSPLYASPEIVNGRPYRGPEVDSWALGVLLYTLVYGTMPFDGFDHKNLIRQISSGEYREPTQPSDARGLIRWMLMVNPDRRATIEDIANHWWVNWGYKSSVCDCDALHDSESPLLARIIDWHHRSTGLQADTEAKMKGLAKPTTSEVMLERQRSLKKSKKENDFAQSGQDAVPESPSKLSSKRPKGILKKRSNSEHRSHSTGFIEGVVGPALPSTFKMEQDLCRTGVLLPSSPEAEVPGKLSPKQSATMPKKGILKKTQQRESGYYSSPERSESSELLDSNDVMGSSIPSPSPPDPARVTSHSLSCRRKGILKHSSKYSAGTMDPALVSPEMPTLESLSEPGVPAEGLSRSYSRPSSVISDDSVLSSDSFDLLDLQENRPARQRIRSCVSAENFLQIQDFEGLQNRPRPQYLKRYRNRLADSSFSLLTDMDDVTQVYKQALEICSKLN

Compound	read-out	method	tested at	remaining binding [%]
CCCCN(CCCC)C(=O)CN1C[C@@H](c2cc(OC)c3c(c2)OCO3)[C@H](C(=O)O)[C@H]1CC(C)(C)CCC	cell-free assay	competition with immobilised ligand	1 µM	82.4
CCN1CCN(Cc2ccc(C(=O)Nc3ccc(C)c(Oc4ccc5c(c4)CC(=O)N5)c3)cc2C(F)(F)F)CC1	binding	competition with immobilised ligand	1 µM	100
COc1ncc2cc3ccccc3nc2c1C#N	cell-free assay	competition with immobilised ligand	5 µM	87
c1cnn2ncc(-c3ccnc(N4CCC45COC5)n3)c2c1	binding	–	1 µM	100
NS(=O)(=O)c1cc(NC(=O)Cc2ccccc2)ccc1Oc1cccc(Cl)c1	cell-free assay	competition with immobilised ligand	1 µM	100
O=C(c1ccc(Nc2ncc(Cl)c(-c3cc4ccccc4s3)n2)cc1)N1CCC(N2CCCC2)CC1	binding	competition with immobilised ligand	1 µM	2.6
O=C(NC[C@@H]1[C@H]2CN(C(=O)OCc3cc(C(F)(F)F)cc(C(F)(F)F)c3)C[C@@H]12)c1ccc2[nH]nnc2c1	cell-free assay	competition with immobilised ligand	1 µM	87
CNC(=O)[C@@H]1CC[C@@H](n2c(-c3ccc4cnccc4c3)nc3ccc(C(=O)NCc4cccc(C(N)=O)c4)cc32)C1	binding	competition with immobilised ligand	1 µM	84
O=C(NCCCN1CCOCC1)c1ccc(Nc2ncc(Cl)c(-c3ccc(Cl)s3)n2)cc1	binding	competition with immobilised ligand	1 µM	0.9
CC(=O)N1CCC(c2ccc(C(=O)NC3=NCCN3)cc2C(F)(F)F)CC1	cell-free assay	competition with immobilised ligand	1 µM	98
CN(CCCC(F)(F)F)c1nccc(-c2cnn3ncccc23)n1	binding	–	1 µM	100
CNCc1ccccc1-c1csc([C@H](C)Nc2nc(C)nc3cc(OC)c(OC)cc23)c1	cell-free assay	competition with immobilised ligand	1 µM	90
N[C@@H]1CCN(c2nccc(-c3cnn4ncccc34)n2)C1	binding	–	1 µM	44
Cc1cnc(Nc2ccc(C(=O)N3CCC(N4CCCC4)CC3)cc2)nc1-c1cc2ccccc2s1	binding	competition with immobilised ligand	1 µM	2.7
CN(C)c1nccc(-c2cnn3ncccc23)n1	binding	–	1 µM	97
COc1cnc(Nc2cccc(S(N)(=O)=O)c2)nc1N1CCN(c2ccccc2)CC1	binding	competition with immobilised ligand	1 µM	82
C[C@H]1CCN(c2nccc(-c3cnn4ncccc34)n2)C1	binding	–	1 µM	90
O=C(NCC1CCOCC1)c1n[nH]cc1NC(=O)c1c(F)cccc1F	binding	competition with immobilised ligand	1 µM	100
